Measurements reported in PMC8546857 (Acta Pharmaceutica Sinica. B, 2021).
Entries after “also recorded” stand apart in the source; their conditions may differ. Where two headings read alike, the source gives them in different places.

Columns and labels:
[1] = molecular target: TEAD3-YBD recombinant protein (Homo sapiens, UniProt Q99594); assay: gel-based ABPP in vitro palmitoylation assay, TEAD3; format: biochemical; conditions: for inhibition of TEAD3 palmitoylation: click-based ABPP assay
Summary of the method: (§1)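 Protein incubated with varying test compound concentrations, 37 °C, 2 h; flufenamic acid as positive control. Then 2.5 μmol/L palmitoyl-CoA on ice, click reaction at RT. Quenched in SDS buffer with 30 mmol/L EDTA, 95 °C, 5 min. Read by Western blot with densitometry; biological triplicates, mean ± SD.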

[2] = molecular target: T1, TEAD‒YAP interaction (Homo sapiens, UniProt Q99594); conditions: FP assay; cited from earlier work
[3] = molecular target: TEAD4 (Homo sapiens, UniProt Q15561); assay: gel-based ABPP in vitro palmitoylation assay, TEAD4; format: biochemical; conditions: gel-based ABPP selectivity profiling
Summary of the method: as §1

[4] = molecular target: TEAD1-YBD (Homo sapiens, UniProt P28347); assay: gel-based ABPP in vitro palmitoylation assay, TEAD1; format: biochemical; conditions: gel-based ABPP selectivity profiling
Summary of the method: as §1

[5] = molecular target: widetype TEAD1 (Homo sapiens, UniProt P28347); assay: protein thermal shift assay; format: binding; conditions: DSF
Summary of the method: (§2)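 Differential scanning fluorimetry. 5 μmol/L purified wild-type or mutant protein with 5× SYPRO Orange, in 20 mmol/L HEPES pH 8.5, 100 mmol/L NaCl, 2.5% DMSO, with or without test compound. Ramped 25–95 °C on a real-time PCR instrument, ROX filter. Tm calculated from raw fluorescence data.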

[6] = molecular target: TEAD2 (Homo sapiens, UniProt Q15562); assay: gel-based ABPP in vitro palmitoylation assay, TEAD2; format: biochemical; conditions: gel-based ABPP selectivity profiling
Summary of the method: as §1

[7] = molecular target: GAL4-TEAD3 (Homo sapiens, UniProt Q99594); assay: GAL4-Luc reporter assay, GAL4-TEAD3; format: cell-based
Summary of the method: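 HEK293T cells (DMEM, 10% FBS, 1% penicillin/streptomycin) co-transfected with a GAL4-Luc reporter (secreted luciferase, 9×GAL4 binding elements), a GAL4-DBD-fused TEAD1, TEAD2, TEAD3 or TEAD4 expression vector, and a YAP-expressing plasmid. Test compound at the specified concentration, 37 °C, 12 h; luciferase signal read on a plate reader. Mean of three technical replicates.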

[8] = tested on: 8xGTIIC-Luc TEADs reporter; assay: TEAD luciferase reporter assay; format: cell-based; conditions: HEK293T cells, compared with DC-TEADin1072-N1
Summary of the method: (§3)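 HEK293T seeded at 2 × 10^5/well. Transfected with 200 ng 8xGTIIC-Luc TEAD reporter or TOPFlash β-catenin reporter, plus 20 ng pGL4.75 Renilla as internal control. Cells then exposed to various concentrations of test compound or DMSO. Firefly and Renilla signals measured by dual-luciferase assay.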

[9] = molecular target: TEAD1 C359S (Homo sapiens, UniProt P28347, C359S); assay: protein thermal shift assay; format: binding; conditions: DSF
Summary of the method: as §2

[10] = molecular target: TEAD3-YBD C371A mutant (Homo sapiens, UniProt Q99594, C368A); assay: protein thermal shift assay; format: binding; conditions: DSF
Summary of the method: as §2

[11] = molecular target: T2, TEAD3 (Homo sapiens, UniProt Q99594); assay: cellular thermal shift assay; format: cell-based; conditions: HEK293T cells, 50 μmol/L, 6 h
Summary of the method: (§4)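 HEK293T transfected with N-terminal 3×FLAG-tagged TEAD1–4, then given 50 μmol/L test compound or DMSO, 37 °C, 6 h. Cells trypsinised, PBS-washed, resuspended in PBS with protease inhibitor. Aliquots heated 3 min at set temperatures, then 3 min at room temperature. Three freeze–thaw cycles (liquid nitrogen/RT water), spin 20,000×g, 30 min, 4 °C. Soluble fraction immunoblotted for FLAG, with GAPDH.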
Target sequence in this assay (Q99594 whole entry): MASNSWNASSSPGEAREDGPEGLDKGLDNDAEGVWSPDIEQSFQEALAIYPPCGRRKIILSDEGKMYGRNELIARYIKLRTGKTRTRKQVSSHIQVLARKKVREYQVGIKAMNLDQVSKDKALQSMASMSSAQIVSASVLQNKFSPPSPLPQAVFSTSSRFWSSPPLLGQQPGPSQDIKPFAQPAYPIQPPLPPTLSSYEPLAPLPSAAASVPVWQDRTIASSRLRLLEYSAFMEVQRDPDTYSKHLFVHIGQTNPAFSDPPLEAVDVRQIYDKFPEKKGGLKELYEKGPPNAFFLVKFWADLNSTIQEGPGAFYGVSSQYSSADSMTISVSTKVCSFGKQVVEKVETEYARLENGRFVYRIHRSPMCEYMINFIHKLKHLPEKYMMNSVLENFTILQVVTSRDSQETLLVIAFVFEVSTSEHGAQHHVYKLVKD

[12] = tested on: juvenile zebrafish; assay: proportional growth of juvenile zebrafish; format: in vivo; conditions: 2-month-old juveniles, 0.25 μmol/L in water, 14 days
Summary of the method: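 AB wild-type zebrafish, 2 months old, both sexes equally, 10 per dish in 30 mL sterilised facility water. Water held 0.25 μmol/L test compound (final) or matching DMSO dilution for 14 days, aerated, refreshed daily; fed twice daily. Fish imaged by stereomicroscope from day 0. Fin length taken from fin base to line joining lobe tips; body length from jaw tip to caudal fin base.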

[13] = molecular target: TEAD3 Y223 mutated to phenylalanine (Homo sapiens, UniProt Q99594, Y230F); assay: gel-based ABPP assay, TEAD3 Y223F mutant; format: biochemical
Summary of the method: as §1

[14] = tested on: TOP Flash beta-catenin reporter system; assay: TOPFlash beta-catenin reporter assay; format: cell-based; conditions: HEK293T cells
Summary of the method: as §3

[15] = molecular target: wild-type TEAD3-YBD (Homo sapiens, UniProt Q99594); assay: protein thermal shift assay; format: binding; conditions: DSF
Summary of the method: as §2

[16] = molecular target: T3, TEAD1 (Homo sapiens, UniProt P28347); assay: intact protein mass spectrometry, TEAD1; format: binding; conditions: excessive compound, 24 h at 4 °C
Summary of the method: (§5)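 Intact-mass LC/MS. Protein diluted to 1 mg/mL in water with 0.1% formic acid; 2 μg injected. Separated on a PLRP-S column with a 15-min water/acetonitrile (0.1% formic acid) gradient at 0.300 mL/min. Analysed on an Orbitrap Fusion with HESI source (capillary 350 °C, 3.5 kV).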
Target sequence in this assay (P28347 209-426): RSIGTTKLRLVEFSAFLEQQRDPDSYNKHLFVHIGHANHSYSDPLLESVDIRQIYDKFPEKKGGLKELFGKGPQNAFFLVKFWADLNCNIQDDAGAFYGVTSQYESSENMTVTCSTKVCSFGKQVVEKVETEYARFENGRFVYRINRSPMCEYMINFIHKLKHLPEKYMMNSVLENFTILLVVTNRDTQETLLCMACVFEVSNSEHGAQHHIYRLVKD

[17] = molecular target: T1, TEAD‒YAP interaction; assay: fluorescence polarization assay with FITC-labeled YAP peptide; format: binding; conditions: FP assay, FITC-YAP(61-100), TEAD3 protein
Summary of the method: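 Then 30 nmol/L FITC-YAP(61–100) added for 30 min at room temperature. Polarisation read at ex 480/em 520 nm. Unlabelled synthetic YAP peptide as positive control; triplicates.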

[18] = molecular target: T2, TEAD3; assay: intact protein mass spectrometry, TEAD3; format: binding; conditions: excessive compound, 24 h at 4 °C
Summary of the method: as §5
Target sequence in this assay (Q99594 219-435): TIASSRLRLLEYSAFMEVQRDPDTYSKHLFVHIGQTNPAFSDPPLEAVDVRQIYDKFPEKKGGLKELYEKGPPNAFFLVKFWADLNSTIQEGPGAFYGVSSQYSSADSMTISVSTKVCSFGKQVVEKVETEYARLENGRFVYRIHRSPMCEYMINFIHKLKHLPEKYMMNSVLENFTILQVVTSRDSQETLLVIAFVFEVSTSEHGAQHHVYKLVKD

[19] = molecular target: T3, TEAD1; assay: cellular thermal shift assay; format: cell-based; conditions: HEK293T cells, 50 μmol/L, 6 h
Summary of the method: as §4
Target sequence in this assay (P28347 whole entry, the tested form may be a part): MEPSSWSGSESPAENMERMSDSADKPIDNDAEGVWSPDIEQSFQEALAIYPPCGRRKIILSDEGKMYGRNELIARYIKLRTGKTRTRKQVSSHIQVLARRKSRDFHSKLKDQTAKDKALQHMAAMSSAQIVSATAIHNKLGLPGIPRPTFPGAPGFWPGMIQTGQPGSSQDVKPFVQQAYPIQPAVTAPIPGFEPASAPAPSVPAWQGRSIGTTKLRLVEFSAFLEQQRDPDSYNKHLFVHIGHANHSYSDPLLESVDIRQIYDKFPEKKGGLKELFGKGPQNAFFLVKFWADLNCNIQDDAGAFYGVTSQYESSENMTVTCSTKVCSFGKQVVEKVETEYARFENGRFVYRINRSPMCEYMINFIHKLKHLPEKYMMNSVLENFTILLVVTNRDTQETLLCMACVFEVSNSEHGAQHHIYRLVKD

[20] = molecular target: TEAD1-YBD C359A mutant (Homo sapiens, UniProt P28347, C359A); assay: protein thermal shift assay; format: binding; conditions: DSF
TEAD1-YBD C359A mutant, sequence (P28347 209-426 C359A): as the sequence (P28347 209-426) above, with C151A counted along it

TEAD3-YBD recombinant protein, sequence (Q99594 219-435): as the sequence (Q99594 219-435) above
TEAD4, sequence (Q15561 217-434): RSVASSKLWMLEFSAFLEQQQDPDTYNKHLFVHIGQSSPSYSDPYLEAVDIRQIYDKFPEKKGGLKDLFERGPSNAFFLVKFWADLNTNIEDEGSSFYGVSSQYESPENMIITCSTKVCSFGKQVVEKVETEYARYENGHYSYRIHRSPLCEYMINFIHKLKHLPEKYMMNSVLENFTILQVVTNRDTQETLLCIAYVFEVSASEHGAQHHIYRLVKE
T1 sequence (Q99594 219-435): as the sequence (Q99594 219-435) above
T1 sequence (P46937 61-100 partner limits assumed): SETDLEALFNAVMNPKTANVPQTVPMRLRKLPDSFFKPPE
wild-type TEAD3-YBD, sequence (Q99594 219-435): as the sequence (Q99594 219-435) above
TEAD3-YBD C371A mutant, sequence (Q99594 219-435 C368A): as the sequence (Q99594 219-435) above, with C150A counted along it
TEAD2, sequence (Q15562 217-447): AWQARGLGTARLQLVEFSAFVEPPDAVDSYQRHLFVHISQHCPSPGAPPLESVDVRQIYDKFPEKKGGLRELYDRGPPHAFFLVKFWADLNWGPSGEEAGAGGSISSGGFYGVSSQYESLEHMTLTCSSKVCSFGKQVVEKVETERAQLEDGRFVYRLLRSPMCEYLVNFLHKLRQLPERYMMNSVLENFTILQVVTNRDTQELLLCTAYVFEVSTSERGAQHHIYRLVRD
GAL4-TEAD3, sequence (Q99594 2-435): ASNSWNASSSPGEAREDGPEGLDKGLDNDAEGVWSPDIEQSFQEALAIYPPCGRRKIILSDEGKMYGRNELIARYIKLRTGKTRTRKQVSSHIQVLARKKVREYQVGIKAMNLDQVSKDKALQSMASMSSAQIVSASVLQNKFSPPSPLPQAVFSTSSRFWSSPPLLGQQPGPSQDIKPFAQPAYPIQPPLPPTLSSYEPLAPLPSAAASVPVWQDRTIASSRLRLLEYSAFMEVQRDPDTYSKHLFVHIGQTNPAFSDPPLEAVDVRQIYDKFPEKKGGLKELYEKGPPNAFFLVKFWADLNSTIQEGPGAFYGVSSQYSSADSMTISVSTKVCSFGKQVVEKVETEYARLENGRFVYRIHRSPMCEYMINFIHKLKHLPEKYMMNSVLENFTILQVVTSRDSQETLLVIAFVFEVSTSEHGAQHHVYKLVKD
GAL4-TEAD3, sequence (P46937 whole entry partner, the tested form may be a part): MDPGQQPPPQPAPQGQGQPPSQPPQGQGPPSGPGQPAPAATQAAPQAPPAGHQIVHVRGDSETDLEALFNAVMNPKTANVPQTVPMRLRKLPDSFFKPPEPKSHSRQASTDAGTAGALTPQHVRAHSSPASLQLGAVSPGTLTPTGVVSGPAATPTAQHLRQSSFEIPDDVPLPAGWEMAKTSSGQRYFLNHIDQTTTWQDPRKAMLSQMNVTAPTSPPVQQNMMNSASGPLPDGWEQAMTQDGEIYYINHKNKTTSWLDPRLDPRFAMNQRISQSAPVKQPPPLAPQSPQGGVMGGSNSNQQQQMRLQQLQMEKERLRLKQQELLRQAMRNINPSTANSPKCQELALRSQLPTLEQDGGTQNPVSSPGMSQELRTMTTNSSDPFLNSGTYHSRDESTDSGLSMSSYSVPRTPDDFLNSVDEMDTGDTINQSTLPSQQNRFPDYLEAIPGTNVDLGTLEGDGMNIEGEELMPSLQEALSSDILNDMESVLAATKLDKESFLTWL
TEAD1 C359S, sequence (P28347 209-426 C359S): as the sequence (P28347 209-426) above, with C151S counted along it
widetype TEAD1, sequence (P28347 209-426): as the sequence (P28347 209-426) above
TEAD1-YBD, sequence (P28347 209-426): as above
TEAD3 Y223 mutated to phenylalanine, sequence (Q99594 219-435 Y230F): as the sequence (Q99594 219-435) above, with Y12F counted along it

SMILES | inhibition of TEAD3 palmitoylation [1] | inhibition of TEAD4 palmitoylation [3] | inhibition of TEAD2 palmitoylation [6] | effect on thermal stability of TEAD3 C371A mutant [10] | thermal stability / soluble fraction of TEAD3 in intact cells [11] | ectopic or tumorous growth [12] | body growth rate ([12]; vs DMSO) | body length ([12]; vs DMSO) | growth rate of the caudal fin ([12]; vs DMSO) | further results
C=CC(=O)N1CCN(CCCOCc2ccccc2)CC1 [DC-TEAD3in02, 1-(4-(3-(Benzyloxy)propyl)piperazin-1-yl)prop-2-en-1-one] | potent inhibition |  |  |  |  |  |  |  |  | 
CCC(=O)N1CCC(CCOc2ccccc2)CC1 [DC-TEADin1072-N1, 1-(4-(2-Phenoxyethyl)piperidin-1-yl)propan-1-one] | minimal inhibition |  |  |  |  |  |  |  |  | 
O=C(O)c1ccccc1Nc1cccc(C(F)(F)F)c1 [flufenamic acid] |  |  |  |  |  |  |  |  |  | effect on TEAD‒YAP interaction [2]: minimal effect
C=CC(=O)N1CCCN(CCCOCc2ccccc2)C1 [DC-TEAD3in03, 1-(3-(3-(Benzyloxy)propyl)tetrahydropyrimidin-1(2H)-yl)prop-2-en-1-one] | potent inhibition | sparing | sparing | minimal effect | increased the soluble fraction; also recorded: significantly increases the content of TEAD3 soluble contents | no ectopic or tumorous growth | did not observe a significant difference | did not observe a significant difference | reduced the growth rate; also recorded: selective reduction | inhibition of TEAD1 palmitoylation [4]: selectively inhibited; effect on thermal stability of wild-type TEAD1 [5]: minimal effect; IC50 [7]: 1150 nM; TEAD reporter activity [8]: significant reduction; effect on thermal stability of TEAD1 C359S mutant [9]: minimal effect; IC50 [13]: ~18500 nM; effect on TOP Flash beta-catenin reporter [14]: minimal effect; selectivity over other TEAD isoforms ([1]; TEAD3 versus other TEAD isoforms, ABPP assays): 100 fold; effect on thermal stability of TEAD3 protein [15]: significantly improved
C=CC(=O)N1CCC(O)(CCCOCc2ccccc2)CC1 [DC-TEAD3in01, 1-(4-(3-(Benzyloxy)propyl)-4-hydroxypiperidin-1-yl)prop-2-en-1-one] | potent inhibition |  |  |  |  |  |  |  |  | 
C=CC(=O)N1CCC(CCOc2ccccc2)CC1 [DC-TEADin1072, 1-(4-(2-Phenoxyethyl)piperidin-1-yl)prop-2-en-1-one] |  | sparing | sparing | significantly abolished the compound effect | increase the thermal stability | No obvious ectopic or tumorous growth | decreased significantly; also recorded: reduction | nearly significantly different | reduced; also recorded: reduction | difference in mass of TEAD1 protein after incubation [16]: +259.5 Da; effect on TEAD‒YAP interaction [17]: minimal effect; difference in mass of TEAD3 protein after incubation [18]: +259.5 Da; thermal stability of TEAD1 in intact cells [19]: increase the thermal stability; effect on thermal stability of TEAD1-YBD C359A mutant [20]: significantly abolished the compound effect; tail (caudal fin) length ([12]; vs DMSO): no differences; IC50 [1]: 580 ± 120 nM
